T cruzi growth-1 = blocks T. cruzi growth in NIH3T3 culture. T. cruzi beta-gal in NIH3T3, GalScreen luminescence, 90 h. inhibition, % at 8.34 µM. 5.9% of 77,000 active. AID 624255;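 active = mean inhibition above about 93%, with at least 55% of replicates each passing it, limit read from the data, passing the limit was not always enough; inconclusive = only one of those two conditions holds; inactive = neither condition holds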
IDH1 R132H inh = blocks human IDH1 R132H reductase activity | diaphorase/resazurin fluorescence, 60 min | inhibition, % at 10 µM | 0.18% of 70,000 active; in the data active = inhibition above about 34%; inconclusive = no clear call, values can overlap the other calls; inactive = below about 11%
Target sequence (O75874 whole entry R132H): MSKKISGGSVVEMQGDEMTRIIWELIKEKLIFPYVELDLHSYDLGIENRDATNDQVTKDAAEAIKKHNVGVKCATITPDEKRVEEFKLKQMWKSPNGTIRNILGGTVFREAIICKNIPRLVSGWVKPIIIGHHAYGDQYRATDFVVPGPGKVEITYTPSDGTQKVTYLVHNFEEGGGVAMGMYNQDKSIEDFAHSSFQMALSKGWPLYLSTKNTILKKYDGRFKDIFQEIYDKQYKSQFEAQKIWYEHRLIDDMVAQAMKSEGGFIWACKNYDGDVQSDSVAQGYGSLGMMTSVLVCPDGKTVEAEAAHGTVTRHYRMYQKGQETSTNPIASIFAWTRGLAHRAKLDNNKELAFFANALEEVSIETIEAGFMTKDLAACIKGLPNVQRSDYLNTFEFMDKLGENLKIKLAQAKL
KDM4C inh = inhibitors of human demethylase GASC-1 KDM4C; inhibition, % at 12.5 µM; Q9H3R0; GST-KDM4C 2-372, H3K9me3 peptide, LANCE TR-FRET; 0.15% of 96,000 active; AID 720574;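 active = mean replicate inhibition above about 25%, with at least 55% of replicates also reaching it, limit read from the data, passing the limit was not always enough; inconclusive = only one of those two conditions met; inactive = neither condition met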
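Material: GST-tagged GASC-1 (JMJD2C) catalytic fragment, aa 2-372 / Quantity: enzyme final amount 10 nM / Medium: HEPES buffer, pH 7.5, plus ascorbate / Doses: one test concentration per compound / Incubation: 30 min reaction, 60 min detection, RT / Measured by: LANCE TR-FRET / Read-out: inhibition from TR-FRET ratio decrease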
Pf Dd2 growth = P. falciparum Dd2 growth inhibition | AID 1159554 | 2.3% of 94,000 active | SYBR Green, 72 h; hits give low values | activity change, % at 10 µM; in the data active = activity change below about -80%; inconclusive = no clear call, values can overlap the other calls
T cruzi growth-2 = Trypanosoma cruzi proliferation inhibition; shares compounds with T cruzi growth-1; T. cruzi beta-gal in NIH3T3, GalScreen luminescence, 90 h; inhibition, % at 8.35 µM; 72% of 5,600 active; AID 651739;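 active = mean replicate inhibition above about 95% and at least 55% of replicates individually reaching it, limit read from the data; inconclusive = only one of the two criteria is met; inactive = neither criterion is met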
T cruzi growth-3 = blocks T. cruzi growth in NIH3T3 host cells; shares compounds with T cruzi growth-1; T. cruzi beta-gal in NIH3T3, GalScreen luminescence, 90 h; inhibition, % at 2.09 µM; 21% of 5,600 active;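 active = mean inhibition above about 95%, with at least 55% of replicates also reaching it, limit read from the data; inconclusive = meets just one of the two conditions; inactive = meets neither condition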
3T3 cytotox = kills mouse NIH/3T3 fibroblasts; shares compounds with T cruzi growth-1; NIH/3T3 viability, CellTiter-Glo ATP luminescence, 90 h; cytotoxicity (signal decrease), % at 8.35 µM; 14% of 5,600 active; AID 651742;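 active = mean signal decrease across replicates above about 35% based on untreated-well scatter, with enough replicates individually passing, limit read from the data; inconclusive = no rule stated though some were filed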
3T3 cytotox 2 = NIH/3T3 (mouse) viability loss; shares compounds with T cruzi growth-1; NIH/3T3 viability, CellTiter-Glo ATP luminescence, 90 h; inhibition, % at 24.9 µM; 56% of 5,600 active;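 active = mean loss of cell viability signal at or above a set limit, and enough replicates individually reaching it; inconclusive = meets only the mean limit or only the replicate share; inactive = meets neither condition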
Numbers stand for hits; - = inactive; ? = inconclusive; . = no result given. Compounds with a hit are over-represented: about 5.8% of the library has one in this group of screens.

SMILES	T cruzi growth-1	IDH1 R132H inh	KDM4C inh	Pf Dd2 growth	T cruzi growth-2	T cruzi growth-3	3T3 cytotox	3T3 cytotox 2
C[C@@H]1CN([C@H](C)CO)C(=O)c2cc(NC(=O)Cc3cn(C)c4ccccc34)ccc2O[C@@H]1CN(C)Cc1ccc(Cl)c(Cl)c1	102.1	-	-	-	99.4	-	-	37.2
COc1ccc2c3c([nH]c2c1)[C@H](CO)N(C(=O)Nc1c(C)noc1C)CC31CCN(CC2CCCC2)CC1	.	.	-	-	.	.	.	.
C[C@H](CO)N1C[C@H](C)[C@H](CN(C)C(=O)NC2CCCCC2)OCCCC[C@H](C)Oc2ccc(N(C)C)cc2C1=O	111	.	-	-	-	-	-	-
Cc1ccc(-c2ccc3c(c2)O[C@@H](CN(C)C(=O)Nc2ccc(F)cc2)[C@H](C)CN([C@@H](C)CO)S3(=O)=O)cc1	119	.	-	-	95	-	43	35
N#C[C@H]1[C@H](c2ccc(-c3cccc(F)c3)cc2)[C@@H](CO)N1S(=O)(=O)c1cccc(F)c1	98	.	-	-	105	-	41	104
COC(=O)[C@H]1[C@H](CO)[C@H]2Cn3c(ccc(/C=C/c4ccccc4)c3=O)[C@H]2N1C(=O)c1cnccn1	101.1	.	-	-	-	-	-	40.3
CCCNC(=O)N1[C@H](C#N)[C@@H](c2ccc(C3=CCCCC3)cc2)[C@@H]1CO	103	.	-	-	105	-	-	-
CC(=O)N1CCCCN2[C@H](CO)[C@@H](c3ccc(-c4ccc(C)cc4)cc3)[C@H]2C1	106	.	-	-	-	-	-	74
C[C@@H]1CN([C@@H](C)CO)C(=O)c2cc(NC(=O)Nc3ccc4c(c3)OCO4)ccc2O[C@@H](C)CCCCO[C@H]1CN(C)C	100	-	-	-	112	-	-	-
CCC(=O)Nc1ccc2c(c1)C(=O)N(C)C[C@@H](OC)[C@H](C)CN(Cc1ccncc1)[C@@H](C)CO2	-	-	-	-	.	.	.	.
CN1[C@@H]2Cn3c(ccc(-c4cccc(F)c4)c3=O)[C@H]1[C@@H](C(=O)N1CCCCC1)[C@@H]2CO	-	.	-	-	.	.	.	.
C[C@@H]1CCCCO[C@H](CN(C)C(=O)Nc2ccccc2)[C@H](C)CN([C@@H](C)CO)C(=O)c2cc(NS(=O)(=O)c3ccc(Cl)cc3)ccc2O1	?	-	-	-	101.2	-	-	-
C[C@H](CO)N1C[C@H](C)[C@@H](CN(C)C(=O)Nc2ccc(C(F)(F)F)cc2)OCCCC[C@H](C)Oc2ccc(NC(=O)c3ccccc3)cc2C1=O	101	.	-	-	110	113	36	52
COc1ccc(NC(=O)N(C)C[C@@H]2Oc3ccc(NC(=O)CCC(F)(F)F)cc3C(=O)N([C@H](C)CO)C[C@H]2C)cc1	101	-	-	-	-	-	-	-
C[C@H]1CN([C@@H](C)CO)C(=O)c2cc(NC(=O)Cc3cn(C)c4ccccc34)ccc2O[C@H]1CN(C)Cc1ccc(C(F)(F)F)cc1	?	-	-	-	101	-	-	-
COc1ccccc1NC(=O)COc1ccc(C(=O)Nc2cccc(C(F)(F)F)c2)cc1	.	-	.	.	.	.	.	.
COc1ccc(-c2ccc([C@H]3[C@@H](C#N)N(C(=O)NC(C)C)[C@H]3CO)cc2)cc1	98	.	-	-	105	109	-	34
O=C(C[C@H]1CC[C@H]2[C@@H](COC[C@H](O)CN2C(=O)Nc2ccc(Cl)c(Cl)c2)O1)NCc1ccc(Cl)cc1	?	.	-	-	-	-	-	102
COc1cccc(C#Cc2ccc([C@@H]3[C@@H](C#N)N(C(=O)C4CCCC4)[C@@H]3CO)cc2)c1	.	.	-	-	.	.	.	.
Cc1ccc(N(CC(N)=O)S(=O)(=O)c2ccccc2)cc1	.	-	.	.	.	.	.	.
CCC(=O)N(C)C[C@@H]1Oc2cc(C3=CCCCC3)ccc2S(=O)(=O)N([C@@H](C)CO)C[C@H]1C	-	-	-	-	.	.	.	.

High-throughput results as filed in PubChem BioAssay.
